Most compounds without a hit are left out; they make up all but 3.5% or so of the library.
RGS4 act: RGS4 potentiation or activation; B-score at 10 µM; 310,000 compounds, 0.92% hits; HEK293 M3R/inducible RGS4, carbachol calcium flux Fluo4; hits give low values; AID 463111;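 active means B-score of the integrated calcium signal more than 4 SD below the library mean, with starting fluorescence not abnormally high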;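 further: negative B-score means reduced calcium response which marks RGS4 activation or potentiation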
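System – HEK293 FlpIn-TREx cells, stable M3R, doxycycline-inducible RGS4 · Reagent – ECmax carbachol challenge · Times – compound preincubation 20 min at room temperature before agonist · Technique – Fluo4 fluorescence kinetic imaging of calcium · Measure – B score of integrated Fluo4 ratio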
MrgX1 agonist: activates human MrgX1 receptor signaling; Q96LB2; B-score at 10 µM; 310,000 compounds, 0.44% hits; AID 588627; MrgX1-HEK293 cells, Fluo-4 calcium fluorescence, agonist mode; hits give high values;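 active means calcium response B-score plate-corrected fluorescence ratio at least 3 library SD, with starting fluorescence B-score inside 5 SD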
Target sequence (Q96LB2 whole entry, looked up): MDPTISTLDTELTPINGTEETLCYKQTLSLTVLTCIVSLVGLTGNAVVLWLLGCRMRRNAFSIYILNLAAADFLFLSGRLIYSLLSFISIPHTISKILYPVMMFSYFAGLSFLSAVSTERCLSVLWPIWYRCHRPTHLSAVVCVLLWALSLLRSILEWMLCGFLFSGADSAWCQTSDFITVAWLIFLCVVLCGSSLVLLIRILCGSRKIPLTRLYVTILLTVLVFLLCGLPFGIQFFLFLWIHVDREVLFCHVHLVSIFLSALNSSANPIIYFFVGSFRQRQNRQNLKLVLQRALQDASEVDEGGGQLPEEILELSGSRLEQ
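Test system: Stable human MrgX1 HEK293 cell line | Schedule: Overnight plating before 1 h dye loading | Read-out basis: Baseline-normalised fluorescence change ratio, B-scored | Detection: Kinetic calcium dye fluorescence, Fluo-4 NW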
RGS4 inh: inhibitors of human RGS4. HEK293 M3R/RGS4 inducible, Fluo-4 calcium flux; hits give high values; triggered by carbachol at its EC20. 310,000 compounds, 0.45% hits. B-score at 10 µM;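 active means B-score, a plate-corrected calcium signal, over three deviations above library mean, with baseline fluorescence within five deviations of library mean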;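 further: RGS4 expression induced by doxycycline in cells with stable M3 receptor; B-score is computed from the integrated fluorescence ratio over baseline after carbachol; higher B-score means a larger calcium signal and so more RGS4 inhibition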
Target sequence (P49798 whole entry, looked up): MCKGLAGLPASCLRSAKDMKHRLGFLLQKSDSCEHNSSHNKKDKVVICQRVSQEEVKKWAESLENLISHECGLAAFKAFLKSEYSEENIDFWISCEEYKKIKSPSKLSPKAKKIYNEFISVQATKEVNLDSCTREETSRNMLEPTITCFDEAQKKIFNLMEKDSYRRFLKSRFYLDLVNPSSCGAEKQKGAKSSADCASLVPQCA
MrgX1 PAM: allosterically activates human MrgX1 receptor signaling | Q96LB2 | MrgX1-HEK293, Fluo-4 calcium flux, FDSS; hits give high values | B-score at 10 µM | 310,000 compounds, 0.63% hits | AID 588675;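 active means plate-corrected calcium response at least 3 library SD above typical, normal starting fluorescence, not activating the receptor alone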;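 further: compound read alongside a low EC10 to EC30 dose of BAM8-22 agonist; peak minus trough fluorescence over baseline measured at the second addition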
MrgX1 antagonist: antagonists of human MrgX1 receptor | Q96LB2 | MRGX1-HEK293 calcium flux, Fluo-4, BAM8-22 antagonism; hits give low values | B-score at 10 µM | 310,000 compounds, 1.3% hits | AID 588676;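 active means calcium-response B-score plate-corrected more than 3 library SD below zero, starting fluorescence within 5 deviations, no agonist response on first addition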;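 further: peak minus trough fluorescence over baseline after final BAM8-22 challenge near maximal dose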
RGS4 inh valid: RGS4 inhibitor validation. AID 492999. calcium response, % at 10 µM. shares compounds with RGS4 inh. 1,700 compounds, 65% hits. HEK293 M3R/RGS4, carbachol calcium Fluo-4 fluorescence; carbachol added at its EC20; 0 = buffer wells, 100 = carbachol control;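 active means duplicate-averaged calcium response above the buffer-only control mean plus 5 SD of those controls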;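 further: integrated fluorescence ratio F max minus min over baseline F0; higher response in RGS4-induced cells means RGS4 inhibition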
M3R Ca ctr: checks RGS4 inhibitor effects in non-induced HEK293 M3R cells; shares compounds with RGS4 inh; carbachol calcium Fluo-4; submaximal (EC20) carbachol stimulus; buffer wells 0%, carbachol control wells 100%; activity (percent), % at 10 µM; 1,900 compounds, 20% hits; AID 493000; call rule not given here;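 further: RGS4 induction absent so cells express M3R without RGS4; higher means more calcium signal and flags a non-specific hit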
M3R basal Ca ctr: second RGS4 inhibitor counter-screen in uninduced cells lacking carbachol | shares compounds with RGS4 inh | HEK293 M3R/RGS4 non-induced, Fluo-4 calcium, no carbachol; normalised: buffer wells 0%, carbachol wells 100% | calcium response (agonist-mode artifact), % at 10 µM | 1,900 compounds, 22% hits | AID 493001;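 active means duplicate-averaged calcium rise in uninduced cells above buffer wells' mean plus 5 SD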
Active calls of the source: *; i = inactive; / = no result shown.

SMILES	RGS4 act	MrgX1 agonist	RGS4 inh	MrgX1 PAM	MrgX1 antagonist	RGS4 inh valid	M3R Ca ctr	M3R basal Ca ctr
Cn1c(=O)n(Cc2ccccc2)c2ccccc21	i	i	i	i	i	/	/	/
Cc1ccccc1NCC(=O)N/N=C/c1c(C)c(C(=O)c2ccc(Cl)cc2)n2ccccc12	i	i	i	i	i	i	i	31.0%*
CCOc1c(OC)ccc2c3c(c(=O)oc12)CCCC3	i	i	i	i	i	/	/	/
COc1ccc(/C=N/n2c(C)nnc2C)c(OC)c1	i	i	i	i	i	/	/	/
Cc1ccc(S(=O)(=O)NC(=O)N(CCC#N)Cc2ccccc2)cc1	i	i	i	i	i	/	/	/
Cc1cc2cc(C)c(NCCNC(=O)c3ccccc3F)nc2cc1C	i	i	i	i	i	i	i	i
COc1cc(/C=C2\COC/C(=C\c3cc(OC)c(OC)c(OC)c3)C2=O)cc(OC)c1OC	i	/	6.4*	/	/	20.5%*	i	i
COc1cc(NC(=O)c2oc3ccccc3c2C)ccc1NC(=O)c1ccco1	i	i	i	i	i	/	/	/
CCc1cc(=O)oc2cc(OCc3ccc(C(=O)O)o3)ccc12	i	i	i	i	i	/	/	/
COc1ccc(/C=C2/C(=O)N(c3ccccc3)N=C2C)cc1OC	i	i	i	i	i	i	i	i
COc1ccc(C(=O)CCN2CCN(c3ccccc3OC)CC2)cc1	i	i	i	i	i	/	/	/
Cc1cc(C)n2nc(C(=O)Nc3nccs3)nc2n1	i	i	i	i	i	/	/	/
COc1cccc2c1Oc1ncccc1N(C(=O)CCC(=O)NCc1cccc(C)c1)C2	i	i	i	i	i	/	/	/
O=C(/C=C/c1ccco1)Nc1nc(-c2ccccn2)cs1	i	i	11.7*	i	i	22.0%*	i	i
COc1cc(C2CC(c3cccs3)=NN2C(=O)CCl)ccc1OC(F)F (stereo not given)	i	i	i	i	i	/	/	/
CCOC(=O)/C=C/C(=O)Nc1ccc(S(=O)(=O)Nc2nccs2)cc1	i	i	5.02*	i	i	23.0%*	i	i
COc1cccc(CNC(=O)c2ccc(CS(=O)Cc3ccc(C)cc3)o2)c1 (stereo not given)	i	i	i	i	i	/	/	/
COc1cc(C2C3=C(CCCC3=O)Nc3c2c(C)nn3-c2cccc(C)c2)cc(OC)c1O (stereo not given)	i	i	6.34*	i	i	13.5%*	40.0%*	i
O=C(C1CCC(Cn2c(=S)[nH]c3ccccc3c2=O)CC1)N1CCN(c2ccccn2)CC1 (stereo not given)	i	i	i	i	i	/	/	/
Cc1cc(-c2cccs2)n[nH]1	i	i	i	i	i	/	/	/
Cc1cc(N2CCN(c3ccccc3)CC2)n2cc(-c3ccccc3)nc2n1	i	i	i	i	i	/	/	/
CCN(CC)CCN(C(=O)c1ccc2c(c1)CCCC2)c1nc2ccc(OC)cc2s1	i	i	i	i	i	i	i	i
COc1ccc(NC(=O)c2nc[nH]c2C(=O)N[C@H](C)c2ccccc2)cc1	i	i	7.64*	i	i	17.5%*	i	i
COc1ccc(C(=O)NC2CC2)cc1OC1CCN(Cc2cc(C)cc(C)c2)CC1	i	i	i	i	i	/	/	/
CC(=O)N(C1CC(C)C(C#N)(C#N)C1(C#N)C#N)N(C)C (stereo not given)	i	i	28.4*	i	i	61.5%*	i	9.0%*
SMILES	RGS4 act	MrgX1 agonist	RGS4 inh	MrgX1 PAM	MrgX1 antagonist	RGS4 inh valid	M3R Ca ctr	M3R basal Ca ctr
COc1ccc(Nc2nc(NC(C)(C)C)nc(N3CCCC3)n2)c(OC)c1	i	i	i	i	i	i	i	i
CC1C/C(=C/c2ccccn2)C(=O)/C(=C/c2ccccn2)C1 (stereo not given)	i	i	10.2*	i	i	36.5%*	i	13.0%*
COc1ccc(NC(=O)C(=O)Nc2cccc3cccnc23)cc1OC	i	i	i	i	i	/	/	/
Cc1cccc(C(=O)Nc2nnc(S(=O)(=O)N(C)Cc3ccco3)s2)c1	i	i	i	i	i	/	/	/
CN(C)c1ccc(C(CNS(=O)(=O)c2ccc3ccccc3c2)N2CCOCC2)cc1 (stereo not given)	i	i	5.18*	i	i	5.0%*	i	i
O=c1cc(N=Nc2ccc(Cl)cc2)[nH]c(=O)[nH]1	i	i	16.7*	i	i	22.5%*	i	i
COc1ccc(C(=O)/C(=C\c2ccco2)N2C=CC=CC2=C(C#N)C#N)cc1	i	i	25.1*	i	i	37.0%*	i	20.5%*
Cc1ccc(S(=O)(=O)CCNC(=O)Cc2ccccc2)cc1	i	i	i	i	i	/	/	/
COc1ccc(N2CCN(C(=O)C3CCC(Cn4c(=S)[nH]c5ccccc5c4=O)CC3)CC2)cc1 (stereo not given)	i	i	i	i	i	/	i	i
COc1cc(C(=O)NCC(=O)OCCN2C(=O)c3ccccc3C2=O)cc(OC)c1OC	i	i	i	i	i	/	/	/
CC(=O)/C=C/c1ccc2ccccc2n1	i	i	24.7*	i	i	49.5%*	i	i
CC(=O)C1=C(S(=O)(=O)c2ccc(C)cc2)CS(=O)(=O)C1	i	/	25.5*	/	/	39.5%*	i	i
O=C(N/N=C/c1cc2cc3c(cc2nc1Cl)OCO3)c1ccncc1	i	i	7.83*	i	i	i	i	i

Screening results deposited in PubChem by Johns Hopkins Ion Channel Center.
